# Compound activity: PubChem, several laboratories
# CSC inhib = cancer stem cell inhibition | cancer stem cell-like cells viability, luminescence | 300,000 compounds, 1.1% hits | inhibition, % at 7.5 µM | AID 2717; in the data active means inhibition above about 75%; inconclusive means no clear call, values can overlap the other calls; tested in HMLE shEcad cells
# SKKanGAS inh = inhibitors of SKKanGAS S. pyogenes growth in kanamycin (SK-promoter or general growth effect). BacTiter-Glo, 6 h. inhibition, % at 7.5 µM. 300,000 compounds, 1.3% hits. AID 1662;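 active means mean replicate score, as percent of positive control median, at least 50; inconclusive means mean below 50 but one replicate at or above 50; inactive means mean and every replicate below 50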;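 further: strain carries kanamycin resistance gene driven by streptokinase promoter and grows in 40 µg/ml kanamycin; loss of luminescence reflects streptokinase promoter inhibition or plain growth inhibition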
# aSyn UTR inh = 5' untranslated region of α-synuclein, MLPCN primary screen | AID 1813 | alpha-synuclein 5'UTR reporter, inhibitor activity | inhibition, % (tested at 7.5 µM) | 300,000 compounds, 0.82% hits; in the data active means inhibition above about 60%; inconclusive means no clear call, values can overlap the other calls;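 further: H4 neuroglioblastoma cells stably carrying SNCA 5'UTR luciferase fusion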
# Mdm2 MdmX PPI = disrupts the human Mdm2-MdmX interaction; O15151+Q00987; inhibition, % at 8 µM; SaOS-2 split-luciferase Mdm2/MdmX complementation, luminescence; 330,000 compounds, 3% hits; AID 485346;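 active means inhibition of at least 50% at 8 µM in the primary screen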
# Target sequence (O15151 whole entry, looked up): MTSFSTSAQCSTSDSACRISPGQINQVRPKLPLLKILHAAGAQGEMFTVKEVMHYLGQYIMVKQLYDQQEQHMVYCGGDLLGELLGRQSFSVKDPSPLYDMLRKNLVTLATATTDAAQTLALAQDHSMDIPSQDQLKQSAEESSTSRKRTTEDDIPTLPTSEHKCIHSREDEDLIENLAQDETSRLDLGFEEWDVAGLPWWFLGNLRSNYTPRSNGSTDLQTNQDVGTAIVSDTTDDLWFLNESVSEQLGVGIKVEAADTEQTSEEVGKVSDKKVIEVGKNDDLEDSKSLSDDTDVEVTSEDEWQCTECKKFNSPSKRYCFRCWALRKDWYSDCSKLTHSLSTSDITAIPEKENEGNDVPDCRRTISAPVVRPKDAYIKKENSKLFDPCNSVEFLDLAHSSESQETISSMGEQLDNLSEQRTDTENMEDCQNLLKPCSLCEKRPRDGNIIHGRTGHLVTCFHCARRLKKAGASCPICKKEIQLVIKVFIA
# Target sequence (Q00987 whole entry, looked up): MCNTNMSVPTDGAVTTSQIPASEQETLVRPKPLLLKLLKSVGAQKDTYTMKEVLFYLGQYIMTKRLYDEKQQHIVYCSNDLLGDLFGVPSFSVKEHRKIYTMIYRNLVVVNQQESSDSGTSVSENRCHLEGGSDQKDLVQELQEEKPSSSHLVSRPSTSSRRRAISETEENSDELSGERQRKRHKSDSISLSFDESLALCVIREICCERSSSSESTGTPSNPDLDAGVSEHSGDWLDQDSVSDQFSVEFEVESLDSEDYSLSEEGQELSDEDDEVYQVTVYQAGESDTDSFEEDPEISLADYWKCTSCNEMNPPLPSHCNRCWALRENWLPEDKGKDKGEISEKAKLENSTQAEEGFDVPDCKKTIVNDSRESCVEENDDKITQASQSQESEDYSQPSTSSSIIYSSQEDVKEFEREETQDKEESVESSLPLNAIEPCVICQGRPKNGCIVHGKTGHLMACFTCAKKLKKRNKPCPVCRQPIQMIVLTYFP
# T cruzi inh = T. cruzi replication inhibition | T. cruzi beta-gal in NIH3T3, luminescence, 90 h | inhibition, % (concentration not given with the values) | 300,000 compounds, 1.4% hits | AID 1885;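 active means mean inhibition across valid replicates above about 55%, limit read from the data; inconclusive means mean below that limit but half or more replicates reach it; inactive means mean below it, under half of replicates reach it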;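 further: signal also drops with host cell toxicity which is not excluded here; higher percent means less beta-gal luminescence so fewer parasites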
#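 Read-out: Parasite load inhibition, % | Test system: Mouse NIH/3T3 fibroblasts infected with β-gal-expressing T. cruzi Tulahuen C4 | Amount: 5,000 cells/well | Medium: DMEM, 2% fetal bovine serum | Signal: GalScreen β-gal luminescence, detergent lysis, 60 min | Timing: 3 h attach, ≥90 h co-culture | Also added: Tulahuen C4 trypomastigotes, 5000/well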
# Mdm2-MdmX conf = confirmation of human Mdm2/MdmX interaction inhibitors | shares compounds with Mdm2 MdmX PPI | Mdm2-MdmX binding, luminescent assay | inhibition, % at 8 µM | 10,000 compounds, 55% hits; in the data active means inhibition above about 40%
# FLuc counter = counter-screen for Mdm2/MdmX inhibitors: full-length luciferase; AID 504607; SaOS-2 full-length luciferase counterscreen, luminescence; shares compounds with Mdm2 MdmX PPI; inhibition, % at 8 µM; 6,200 compounds, 77% hits;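 active means mean inhibition at 8 µM reaching about 37%, which flags the compound as non-specific, limit read from the data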;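 further: p53-null SaOS-2 cells with luciferase driven by a doxycycline-inducible promoter; compound on cells about two nights before reading with doxycycline added after day one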
# A number is an active result; . = inactive; ? = inconclusive; / = not tested or not shown. Sampled rows, rich in hits. Any-hit rate of the full collection: about 5.4%.
SMILES,CSC inhib,SKKanGAS inh,aSyn UTR inh,Mdm2 MdmX PPI,T cruzi inh,Mdm2-MdmX conf,FLuc counter
COc1cc(/C=C2/SC(=Nc3ccc(O)cc3)NC2=O)ccc1O,.,.,.,74.1,.,72.0,68.2
Cc1cccc2cc(C#N)c(SCc3nnc(-c4ccccc4[N+](=O)[O-])o3)nc12,.,.,.,58.8,.,.,/
Cc1ccc(NC(=O)CSc2nc3[nH]ncc3c(=O)[nH]2)cc1,.,.,.,.,.,/,/
Cc1nc2ccc(NC(=S)NC(C)C)cc2nc1C,.,.,.,.,.,/,/
CCc1ccc(N/C(N)=N/c2nc(CSc3ccccn3)cc(=O)[nH]2)cc1,.,/,.,.,.,/,/
C/C(=N/NC(=O)c1ccc2c(c1)OCO2)c1ccc(Br)s1,.,.,.,.,.,/,/
CC(C)(C)NC(=O)C(c1ccc(-c2ccccc2)cc1)N(C[C@H]1CC[C@@H]([C@@H]2CC[C@H](CO)O2)O1)C(=O)c1ccc(C(C)(C)C)cc1 (stereo not given in full),/,/,/,68,/,.,/
Cc1ccc(C(=O)c2c(C)oc3c2C(=O)C(=O)c2ccccc2-3)cc1,.,93,.,97,?,99,42
COC(=O)c1sc(NC(=O)C2CCCCC2C(=O)O)c(C(=O)OC)c1C (stereo not given),.,.,.,.,.,/,/
Cn1ncc2c(N3CCN(c4ccc(Cl)c(Cl)c4)CC3)ncnc21,.,.,.,92,.,74,99
C=CCc1cccc(/C=N/NC(=O)CCC(=O)Nc2ccc(F)cc2)c1O,.,.,.,71,.,64,.
CC(=O)n1cc(CO)c2ccccc21,.,.,.,.,.,/,/
O=C(Cc1ccc(N2CCNC2=O)cc1)N1CCCC(Nc2ccc(F)c(F)c2)C1 (stereo not given),83,.,.,54,.,75,56
COc1ccc(C[C@H]2CN3C(=NC[C@@H]3C(C)C)N2C[C@H](C)NC(=O)c2ccc(C)c(Br)c2)cc1,.,.,.,52.3,.,.,/
COC(=O)C1=C(C)N(Cc2ccccc2)C(=NCCc2c[nH]c3ccccc23)N[C@H]1c1cccc(C(F)(F)F)c1,/,/,/,100,/,41,58
CCCOc1ccc(C(=O)CCCC(=O)c2ccc(OCCC)cc2)cc1,.,.,.,.,.,/,/
CC(=C\C(=O)O)/C(=C/c1ccccc1)C(=O)O,.,.,.,.,.,/,/
Cc1ccc(N(C(=O)CNC(=O)c2ccco2)C(C(=O)NC2CCCCC2)c2ccncc2)c(C)c1 (stereo not given),/,.,.,.,.,/,/
CCN(CCCNC(=O)CN(C)S(=O)(=O)c1cccc2nsnc12)c1ccccc1,.,.,.,.,.,/,/
COc1ccc(CNC(=O)C2CCCN(C(=O)Nc3ccc(OC)cc3)C2)cc1 (stereo not given),.,.,.,.,.,/,/
COc1ccccc1-n1c(=O)c(C#N)c(-c2ccc([N+](=O)[O-])cc2)c2cc(C(=O)c3cc(F)ccc3O)cnc21,.,.,.,.,.,/,/
COc1ccc(C[C@H]2CN3C(=NC[C@@H]3Cc3ccccc3)N2C[C@H](C)NC(=O)CCC2CCCCC2)cc1,/,.,.,67.6,.,47.7,71.7
Oc1ccc(-c2nc(-c3ccc(F)cc3)c(-c3ccncc3)[nH]2)cc1,/,/,/,79,/,.,75
CCCCc1ccc(N/C(N)=N/c2nc(C)cc(C)n2)cc1,.,.,.,65.9,74.8,.,/
CCOC(=O)N1CCC(NC(=O)CN(c2ccc(C(C)C)cc2)S(=O)(=O)c2c(C)nn(C)c2C)CC1,.,.,.,.,.,/,/
SMILES,CSC inhib,SKKanGAS inh,aSyn UTR inh,Mdm2 MdmX PPI,T cruzi inh,Mdm2-MdmX conf,FLuc counter
CCN(CC)S(=O)(=O)c1ccc(NC(=O)c2cc(-c3cccs3)nc3ccccc23)cc1,.,.,.,50.2,.,.,/
Cc1cccc(Cn2ncc(Cl)c(Cl)c2=O)c1,.,.,.,100.2,.,84.0,51.1
C/C(Cn1cnc([N+](=O)[O-])n1)=N\NC(=O)c1ccccc1,.,.,.,.,.,/,/
COc1ccc(C(=O)N(Cc2ccco2)C(C(=O)NC2CCCC2)c2ccc(O)cc2)cc1OC (stereo not given),.,/,.,.,.,/,/
Cc1ccc2nc(N3CCN(c4cccc(C)c4C)CC3)c3nnnn3c2c1,.,.,.,.,.,/,/
COc1cc([N+](=O)[O-])cc(/C=N/NC(=O)c2ccc(NC(=O)c3ccc(C)cc3)cc2)c1O,/,.,.,88,.,94,.
O=C1CSC(c2ccc([N+](=O)[O-])cc2)N1Cc1ccccc1 (stereo not given),.,.,.,.,.,/,/
COc1ccccc1C(=O)Nc1nc(-c2ccc(S(=O)(=O)N3CCOCC3)cc2)cs1,.,.,.,77,.,83,.
Cc1ccc(CCC(=O)Nc2ncc(Cc3cccc(Cl)c3Cl)s2)o1,/,.,.,68.9,.,66.5,76.5
COc1cc(OC)c2c(-c3ccccc3)cc(=O)oc2c1C(CCN1CCCCC1)c1ccc2c(c1)OCO2 (stereo not given),.,.,.,98.6,.,.,/
CCN(CC)C(=O)c1c2c(nc3ccccc13)-c1ccccc1CC2,.,.,.,.,.,/,/
O=S(=O)(Nc1cccc2cccnc12)c1ccc(S(=O)(=O)N2CCCC2)cc1,.,.,.,83,69,53,37
COc1ccc(Cn2c(C)c(C)c(C#N)c2NC(=O)Nc2cccc(C)c2)cc1,.,.,.,54,.,.,/
O=C(CCn1cnc(-c2ccccc2)c1-c1ccccc1)N/N=C/c1ccccc1O,.,76,.,76,.,69,.
COc1ccc(-c2cc(C)no2)cc1S(=O)(=O)Nc1ccccc1,.,.,.,55,.,67,63
COc1ccccc1C(NC(C)=O)c1cc(Cl)c2cccnc2c1O (stereo not given),101,100,67,67,61,61,.
COc1ccc(NC(=O)c2sc(Cl)nc2-c2ccccc2)cc1,.,.,.,.,.,/,/
O=c1cc(-c2ccc(O)cc2)oc2ccc3ccccc3c12,89.9,/,/,68.0,/,65.5,75.5
CCN1CCN(CCNC(=O)C2CCCN(Cc3nc(-c4cccc(Cl)c4)oc3C)C2)CC1 (stereo not given),.,.,.,63,.,.,/
CCc1nc2ccc(C(=O)N3CCN(c4cccc(OC)c4)CC3)cc2nc1CC,.,.,.,64,.,.,63
CC(NC(=O)C1CCN(S(=O)(=O)c2cc([N+](=O)[O-])ccc2Cl)CC1)c1ccccc1 (stereo not given),/,.,.,.,.,/,/
Cc1ccc(-c2nc3ccccc3s2)cc1NC(=S)NC(=O)c1cccc2ccccc12,.,.,.,99,.,.,/
CCCc1nc(NCCO)c(C#N)c2c1CCCC2,.,.,.,.,.,/,/
Cc1ccc(C(C)(C)C)c(OCCCn2ccnc2)c1,.,.,.,.,.,/,/
O=C(NCc1ccc(F)cc1)c1c2c(nc3ccccc13)CCN(Cc1ccccc1)C2,.,.,.,.,.,/,/
O=C(COc1ccc(Br)cc1)Nc1cc(S(=O)(=O)N2CCCCC2)ccc1N1CCCCC1,.,.,.,.,.,/,/
Cc1ccc2[nH]c(C(=O)N3CCN(C(c4ccccc4)c4ccccc4)CC3)cc2c1,.,.,.,.,.,/,/
Cc1cc(NCCCN2CCOCC2)n2ncc(-c3ccc(Cl)cc3)c2n1,.,.,.,65,.,62,69
CSc1nnc(C)c(=O)n1COC(=O)c1ccc(S(=O)(=O)N(C)C)cc1,.,.,.,.,.,/,/
CC(NC(=O)c1ccc([N+](=O)[O-])cc1[N+](=O)[O-])c1ccc(-c2ccccc2)cc1 (stereo not given),.,.,.,.,.,/,/
